According to PMC10883374 (Science Advances, 2022):
Each block holds one compound with its values, some of them ahead of it.

What was measured:
[1] = molecular target: dSAMTOR (WT, full-length) (Drosophila melanogaster, UniProt Q9W138); assay: ITC ligand binding, WT dSAMTOR; details: ITC, 25°C, WT dSAMTOR
Method in brief: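 Full-length dSAMTOR was expressed as His6-SUMO fusion in E. coli BL21 (DE3), Ni-NTA purified, tag-cleaved, then gel-filtered into 10 mM Hepes pH 7.5, 150 mM NaCl, 1 mM DTT. ITC ran at 25°C: 20 × 2 µl injections of 1 mM SAM or SAH into 0.2 mM protein, discarding an initial 0.8 µl injection, with a buffer background titration. Single-site nonlinear least-squares fit gave ΔH, n and Kd.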

[2] = molecular target: N-terminal truncated dSAMTOR (Δ1-64) (Drosophila melanogaster, UniProt Q9W138); assay: ITC ligand binding, Δ1-64 dSAMTOR; details: ITC, 25°C, Δ1-64 dSAMTOR
Method in brief: (§1)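 Tag-free dSAMTOR, expressed as His6-SUMO fusion in E. coli BL21(DE3), purified by Ni-NTA and gel filtration into 10 mM Hepes pH 7.5, 150 mM NaCl, 1 mM DTT. At 25°C, 1 mM SAM or SAH was titrated into 0.2 mM protein over 20 injections, with a background titration into buffer. Single-site fit gave Kd, ΔH and n; ΔG and ΔS were calculated. Runs: three for measurable binding, two for undetectable binding.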

[3] = molecular target: V66W/E67P mutant dSAMTOR (Drosophila melanogaster, UniProt Q9W138, E67P/V66W); assay: ITC ligand binding, V66W/E67P dSAMTOR; details: ITC, 25°C, V66W/E67P dSAMTOR
Method in brief: as §1

[4] = molecular target: R73A mutant dSAMTOR (Drosophila melanogaster, UniProt Q9W138, R73A); assay: ITC ligand binding, R73A dSAMTOR; details: 25°C, ND = not detected
Method in brief: as §1

[5] = molecular target: D150A mutant dSAMTOR (Drosophila melanogaster, UniProt Q9W138, D150A); assay: ITC ligand binding, D150A dSAMTOR; details: 25°C, ND = not detected
Method in brief: as §1

[6] = molecular target: D162A mutant dSAMTOR (Drosophila melanogaster, UniProt Q9W138, D162A); assay: ITC ligand binding, D162A dSAMTOR; details: 25°C, ND = not detected
Method in brief: as §1

[7] = molecular target: L151A mutant dSAMTOR (Drosophila melanogaster, UniProt Q9W138, L151A); assay: ITC ligand binding, L151A dSAMTOR; details: 25°C, ND = not detected
Method in brief: as §1

[8] = molecular target: L163A mutant dSAMTOR (Drosophila melanogaster, UniProt Q9W138, F163A); assay: ITC ligand binding, L163A dSAMTOR; details: 25°C, L163A dSAMTOR (text b27: F163A), ND = not detected
Method in brief: as §1

[9] = molecular target: L197A mutant dSAMTOR (Drosophila melanogaster, UniProt Q9W138, L197A); assay: ITC ligand binding, L197A dSAMTOR; details: 25°C, ND = not detected
Method in brief: as §1

[10] = molecular target: Y201A mutant dSAMTOR (Drosophila melanogaster, UniProt Q9W138, Y201A); assay: ITC ligand binding, Y201A dSAMTOR
Method in brief: as §1

[11] = molecular target: M202A mutant dSAMTOR (Drosophila melanogaster, UniProt Q9W138, M202A); assay: ITC ligand binding, M202A dSAMTOR; details: 25°C, ND = not detected
Method in brief: as §1

[12] = molecular target: F135A mutant dSAMTOR (Drosophila melanogaster, UniProt Q9W138, F135A); assay: ITC ligand binding, F135A dSAMTOR; details: ITC
Method in brief: as §1

[13] = molecular target: hSAMTOR; details: read-out: dissociation constant (Kd); cited from earlier work
[14] = molecular target: T1, hSAMTOR (WT) interaction with GATOR1-KICSTOR (Homo sapiens, UniProt Q1RMZ1); details: previous cell biology data; cited from earlier work
T1 sequence (Q1RMZ1 1-405): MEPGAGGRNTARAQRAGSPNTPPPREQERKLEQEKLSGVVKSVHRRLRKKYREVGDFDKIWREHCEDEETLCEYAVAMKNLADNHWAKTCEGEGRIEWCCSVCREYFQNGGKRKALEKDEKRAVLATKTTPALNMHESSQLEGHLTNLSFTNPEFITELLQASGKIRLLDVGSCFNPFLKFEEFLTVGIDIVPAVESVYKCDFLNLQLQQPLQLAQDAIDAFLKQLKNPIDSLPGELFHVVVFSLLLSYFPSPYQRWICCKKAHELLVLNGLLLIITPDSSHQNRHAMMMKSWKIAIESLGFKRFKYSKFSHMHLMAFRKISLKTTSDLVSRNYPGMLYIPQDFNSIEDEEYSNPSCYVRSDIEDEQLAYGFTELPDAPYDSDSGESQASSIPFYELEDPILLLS

F135A mutant dSAMTOR, sequence (Q9W138 whole entry F135A): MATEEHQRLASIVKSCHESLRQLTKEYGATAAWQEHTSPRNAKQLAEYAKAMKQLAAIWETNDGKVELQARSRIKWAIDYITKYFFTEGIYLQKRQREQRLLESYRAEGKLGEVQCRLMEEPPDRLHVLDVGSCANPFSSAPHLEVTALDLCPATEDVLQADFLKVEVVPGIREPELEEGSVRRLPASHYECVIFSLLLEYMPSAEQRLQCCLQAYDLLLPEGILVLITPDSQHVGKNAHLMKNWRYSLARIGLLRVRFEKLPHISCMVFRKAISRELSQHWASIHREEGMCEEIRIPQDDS
V66W/E67P mutant dSAMTOR, sequence (Q9W138 whole entry V66W/E67P): as the sequence (Q9W138 whole entry F135A) above, with V66W, E67P, A135F counted along it
N-terminal truncated dSAMTOR (Δ1-64), sequence (Q9W138 65-302, stated change not applied): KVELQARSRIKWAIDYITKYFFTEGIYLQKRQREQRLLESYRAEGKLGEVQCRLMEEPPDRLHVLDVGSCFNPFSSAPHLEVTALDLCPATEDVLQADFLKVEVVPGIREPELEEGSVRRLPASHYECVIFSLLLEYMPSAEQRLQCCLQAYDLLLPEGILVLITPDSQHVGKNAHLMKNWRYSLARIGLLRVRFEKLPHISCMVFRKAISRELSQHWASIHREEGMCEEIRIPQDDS
Y201A mutant dSAMTOR, sequence (Q9W138 whole entry Y201A): as the sequence (Q9W138 whole entry F135A) above, with A135F, Y201A counted along it
dSAMTOR (WT, full-length), sequence (Q9W138 whole entry, the tested form may be a part): as the sequence (Q9W138 whole entry F135A) above, with A135F counted along it
L163A mutant dSAMTOR, sequence (Q9W138 whole entry F163A): as the sequence (Q9W138 whole entry F135A) above, with A135F, F163A counted along it
M202A mutant dSAMTOR, sequence (Q9W138 whole entry M202A): as the sequence (Q9W138 whole entry F135A) above, with A135F, M202A counted along it
D150A mutant dSAMTOR, sequence (Q9W138 whole entry D150A): as the sequence (Q9W138 whole entry F135A) above, with A135F, D150A counted along it
L197A mutant dSAMTOR, sequence (Q9W138 whole entry L197A): as the sequence (Q9W138 whole entry F135A) above, with A135F, L197A counted along it
D162A mutant dSAMTOR, sequence (Q9W138 whole entry D162A): as the sequence (Q9W138 whole entry F135A) above, with A135F, D162A counted along it
R73A mutant dSAMTOR, sequence (Q9W138 whole entry R73A): as the sequence (Q9W138 whole entry F135A) above, with R73A, A135F counted along it
L151A mutant dSAMTOR, sequence (Q9W138 whole entry L151A): as the sequence (Q9W138 whole entry F135A) above, with A135F, L151A counted along it

Compound: Nc1ncnc2c1ncn2[C@@H]1O[C@H](CSCC[C@H](N)C(=O)O)[C@@H](O)[C@H]1O [SAH, S-adenosyl-L-homocysteine]
Kd [1]: 8.7 ± 0.92 µM | TΔS [1]: -2.99 kcal/mol | n value [1]: 0.81 ± 0.09 | ΔH [1]: -9.94 ± 1.48 kcal/mol | Kd [2]: 13.1 ± 0.8 µM | TΔS [2]: -8.08 kcal/mol | n value [2]: 0.67 ± 0.04 | ΔH [2]: -14.70 ± 1.05 kcal/mol | Kd [3]: 11.3 ± 0.37 µM | n value [3]: 1.02 ± 0.02 | ΔH [3]: -5.09 ± 0.12 kcal/mol | Kd [4]: completely abolish SAH binding | Kd [5]: completely abolish SAH binding | Kd [6]: completely abolish SAH binding | Kd [7]: completely abolish SAH binding | Kd [8]: completely abolish SAH binding | Kd [9]: completely abolish SAH binding | Kd ([10]; 25°C, Y201A dSAMTOR): 67.3 ± 6.03 µM | TΔS ([10]; 25°C, Y201A dSAMTOR): 2.80 kcal/mol | n value ([10]; 25°C, Y201A dSAMTOR): 0.74 ± 0.02 | ΔH ([10]; 25°C, Y201A dSAMTOR): -2.89 ± 0.17 kcal/mol | decrease of binding affinity compared to the WT dSAMTOR ([10]; Y201A vs WT dSAMTOR): 7.7 fold | Kd [11]: completely abolish SAH binding | increase of binding affinity compared to the WT dSAMTOR ([12]; F135A vs WT dSAMTOR): < 2 fold | Kd ([12]; 25°C, F135A dSAMTOR): 4.76 ± 0.71 µM | TΔS ([12]; 25°C, F135A dSAMTOR): -1.26 kcal/mol | n value ([12]; 25°C, F135A dSAMTOR): 0.80 ± 0.02 | ΔH ([12]; 25°C, F135A dSAMTOR): -8.52 ± 0.51 kcal/mol | Kd [13]: 4.6 µM | effect of ligand binding on interaction of hSAMTOR with GATOR1-KICSTOR [14]: can disrupt the interaction of hSAMTOR with GATOR1-KICSTOR

Kd [1]: no measurable binding
Compound: Nc1ncnc2c1ncn2[C@@H]1O[C@H](CO)[C@@H](O)[C@H]1O [adenosine]

Kd [1]: no measurable binding
Compound: CSCC[C@H](N)C(=O)O [methionine]
